Measurements: ChEMBL document CHEMBL3792290, “Part 1: Notch-sparing γ-secretase inhibitors: The identification of novel naphthyl and benzofuranyl amide analogs” (Bioorg Med Chem Lett, 2016)
≈ marks a conversion by molar mass, not a printed value.

Assays:
[1] = Inhibition of human gamma-secretase expressed in CHO cells assessed as effect on Notch1 processing at 100 uM using N100-Flag as substrate incubated for 4 hrs by Western blot analysis relative to DMSO control; type: cell-based
Procedure, shortened: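 Purified human γ-secretase from CHO cells stably overexpressing all four components; E. coli-expressed purified C100-Flag (APP) or N100-Flag (Notch) substrate; compounds at 100 μM final in 0.2% CHAPSO/HEPES pH 7.0 with 0.08% phosphatidylcholine, 0.02% phosphatidylethanolamine, DMSO <1% final; 37°C, 4 h; stopped with 0.5% SDS; Aβ40 by ELISA or Notch1 processing by Western blot, versus DMSO control.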

[2] = target: T1, Gamma-secretase (Homo sapiens) (UniProt Q96BI3+Q9NZ42+Q8WW43+P49768+Q92542+P49810); test: Inhibition of purified human gamma-secretase expressed in CHO cells assessed as suppression of amyloid beta 40 production at 100 uM using C100-Flag as substrate incubated for 4 hrs by ELISA relative to DMSO control
Gamma-secretase [3] = test: Inhibition of gamma-secretase (unknown origin) assessed as suppression of amyloid beta 42 production by cell-based assay; design: species or system Homo sapiens
Gamma-secretase [4] = test: Inhibition of human gamma-secretase expressed in CHO cells assessed as suppression of amyloid beta 40 production using C100-Flag as substrate incubated for 4 hrs by ELISA relative to DMSO control; type: cell-based
Procedure, shortened: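 Enzyme from CHO cells stably overexpressing all four γ-secretase components, purified; C100-Flag substrate expressed in E. coli; reaction in 0.2% CHAPSO/HEPES pH 7.0 containing 0.08% phosphatidylcholine and 0.02% phosphatidylethanolamine, final DMSO <1%; incubated 37°C for 4 h, quenched with SDS (0.5% final); Aβ40 quantified by specific ELISA as percent of DMSO control.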

Gamma-secretase [5] = test: Inhibition of human gamma-secretase expressed in CHO cells assessed as suppression of amyloid beta 42 production using C100-Flag as substrate incubated for 4 hrs by ELISA; type: cell-based
[6] = target: T1, Gamma-secretase (Homo sapiens); test: Inhibition of gamma-secretase (unknown origin) assessed as suppression of amyloid beta 42 production at 100 uM by cell-based assay
Gamma-secretase [7] = test: Inhibition of gamma-secretase (unknown origin) assessed as suppression of amyloid beta 40 production by cell-based assay; design: species or system Homo sapiens
[8] = Inhibition of gamma-secretase (unknown origin) assessed as suppression of Notch1 processing by cell-based assay; details: Homo sapiens
[9] = Solubility of compound in PBS buffer at pH 7.4; type: physicochemical
[10] = Lipophilicity, logD of the compound; type: physicochemical; details: octanol/water
[11] = Protein binding in human plasma; type: ADME, cell-free; details: read-out: PPB (converted)
[12] = Permeability of compound from apical to basolateral side; type: ADME; details: not told; read-out: permeability
[13] = Metabolic stability in human liver microsomes assessed as parent compound remaining after 60 mins; type: ADME; details: read-out: Stability
[14] = Metabolic stability in rat liver microsomes assessed as parent compound remaining after 60 mins; type: ADME; details: read-out: Stability

Row | SMILES | inhibition (INH) [1] | inhibition [2] [%] | other results
1 | CN(Cc1ccccc1)C(=O)c1ccc2ccccc2c1 | – | 15 | –
2 | CC(C)N(Cc1ccccc1)C(=O)c1ccccc1 | – | 10 | –
3 | CC(C)N(Cc1ccccc1)C(=O)c1ccc2occc2c1 | – | 14 | –
4 | O=S(=O)(c1ccc(F)cc1)N(Cc1ccccc1OC1CCOCC1)c1cc(F)ccc1F | – | – | IC50 (Gamma-secretase [3]): 620 nM; IC50 (Gamma-secretase [4]): 360 nM; IC50 (Gamma-secretase [5]): 400 nM
5 | CC(C)N(Cc1ccc(N2CCCCC2)cc1)C(=O)c1ccc2ccccc2c1 | Active | 38 | –
6 | COC(=O)c1ccc(CN(c2cc(F)ccc2F)S(=O)(=O)c2ccc(F)cc2)cc1 | – | – | IC50 (Gamma-secretase [4]): 580 nM
7 | CC(C)N(Cc1ccccc1)C(=O)c1ccc(-c2ccccc2)cc1 | – | 27 | –
8 | O=C(NCc1ccccc1)c1ccc2ccccc2c1 | – | 0 | –
9 | CC(C)N(Cc1ccccc1)C(=O)c1ccc(C(C)(C)C)cc1 | Active | 85 | –
10 | CC(C)N(Cc1ccccc1)C(=O)c1cccc(Oc2ccccc2)c1 | Active | 50 | –
11 | CC(C)N(Cc1ccccc1)C(=O)c1cn(C)c2ccccc12 | – | 0 | –
12 | CC(C)N(Cc1cc(F)cc(F)c1)C(=O)c1ccc2ccccc2c1 | – | 21 | –
13 | CC(C)N(Cc1ccccc1)C(=O)c1ccc2ccccc2c1O | Not Active | 67 | IC50 (Gamma-secretase [3]): 96000 nM
14 | O=C(c1ccc2ccccc2c1)N(Cc1ccccc1)C1CC1 | Not Active | 37 | –
15 | CC(C)(C)N(Cc1ccccc1)C(=O)c1ccc2ccccc2c1 | Not Active | 52 | –
16 | CCC(CC)N(Cc1ccc(C(=O)O)cc1)S(=O)(=O)c1ccc(Cl)cc1 | – | – | IC50 (Gamma-secretase [3]): 130 nM; IC50 (Gamma-secretase [7]): 120 nM; IC50 [8]: 10000 nM
17 | CC(C)N(Cc1ccccc1)C(=O)c1ccc2ccccc2c1 | Not Active | 58 | solubility [9]: 63 µM (≈ 19.1 µg/mL); logD [10]: 4.2; fraction unbound [11]: 0.043; Papp A→B [12]: 39.6 ×10⁻⁶ cm/s; remaining at 1 h [13]: 28%; remaining at 1 h [14]: 1%; inhibition [6]: 81%
18 | CC(C)N(Cc1ccc(C#N)cc1)C(=O)c1ccc2ccccc2c1 | – | 31 | –
19 | CC(C)N(Cc1ccccc1)C(=O)c1cnc2ccccc2c1 | Active | 50 | –

Further lines, with some results ahead:

Row | inhibition (INH) [1] | inhibition [2] [%] | SMILES | other results
20 | Active | 47 | COc1ccc(CN(C(=O)c2ccc3ccccc3c2)C(C)C)cc1 | –
21 | – | 0 | Cc1c(C(=O)N(Cc2ccc(Cl)c(Cl)c2)C(C)C)oc2ccccc12 | –
22 | – | 31 | CC(C)N(Cc1cccc(C#N)c1)C(=O)c1ccc2ccccc2c1 | –
23 | Not Active | 40 | CC(C)N(Cc1ccccc1)C(=O)c1cc2ccccc2o1 | –
24 | Not Active | 51 | CC(C)N(Cc1ccc(Cl)c(Cl)c1)C(=O)c1cc2ccccc2o1 | –
25 | Not Active | 23 | COc1cccc2cc(C(=O)N(Cc3ccc(Cl)c(F)c3)C(C)C)oc12 | –
26 | – | 27 | CC(C)N(Cc1cc(F)cc(F)c1)C(=O)c1ccc2ccccc2c1O | –
27 | Not Active | 41 | CC(C)N(Cc1ccc(Cl)c(Cl)c1)C(=O)c1ccc2ccccc2c1O | IC50 (Gamma-secretase [3]): 85000 nM
28 | Not Active | 19 | COc1cccc(CN(C(=O)c2ccc3ccccc3c2)C(C)C)c1 | –
29 | Not Active | 35 | COc1cc(CN(C(=O)c2ccc3ccccc3c2)C(C)C)cc(OC)c1 | –
30 | Not Active | 75 | COc1cccc2cc(C(=O)N(Cc3ccc(Cl)c(Cl)c3)C(C)C)oc12 | inhibition [6]: 81%
31 | Not Active | 49 | CC(C)N(Cc1ccc(F)c(F)c1)C(=O)c1ccc2ccccc2c1O | –
32 | Not Active | 33 | COc1ccc(CN(C(=O)c2ccc3ccccc3c2O)C(C)C)cc1 | IC50 (Gamma-secretase [3]): 95000 nM
33 | Not Active | 34 | CC(C)N(Cc1ccc(F)c(F)c1)C(=O)c1ccc2ccccc2c1 | –
34 | Not Active | 58 | CCOc1cccc2cc(C(=O)N(Cc3ccc(Cl)c(Cl)c3)C(C)C)oc12 | –
35 | Not Active | 49 | COc1cccc2cc(C(=O)N(Cc3ccc(F)c(Cl)c3)C(C)C)oc12 | –
36 | Not Active | 58 | CC(C)N(Cc1ccc(Cl)c(Cl)c1)C(=O)c1ccc2ccccc2c1 | IC50 (Gamma-secretase [3]): 135000 nM
37 | Not Active | 33 | CC(C)N(Cc1ccccc1)C(=O)c1cnc2cc(Cl)ccc2c1O | –
